From ChEMBL document CHEMBL3992547, “Antimicrobial activity of rhodanine-3-acetic acid derivatives” (Bioorg Med Chem, 2017)
Active and inactive are the calls of the source.

What was measured:
[1] = system: Candida tropicalis; assay: Antifungal activity against Candida tropicalis 156 after 24 hrs by microdilution broth assay; format: functional; details: Candida tropicalis, 156, 24 h
Method in brief: (§1)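 Broth microdilution per CLSI M27-A3 and M38-A2 in RPMI 1640 with glutamine, buffered to pH 7.0 with MOPS. Compounds are diluted in DMSO. Final inoculum is 5 × 10³ CFU/mL for yeasts and 0.5–5 × 10⁴ CFU/mL for moulds. Plates are incubated in the dark at 35 °C in humid air and read visually and/or at 540 nm after 24 and 48 h. MIC is ≥80% growth reduction (IC₈₀) for yeasts and ≥50% (IC₅₀) for filamentous fungi.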

[2] = system: Trichosporon asahii; assay: Antifungal activity against Trichosporon asahii 1188 after 48 hrs by microdilution broth assay; format: functional; details: Trichosporon asahii, 1188, 48 h; method in brief: as §1
[3] = system: Mycobacterium kansasii; assay: Antimycobacterial activity against Mycobacterium kansasii isolate 6509/96 after 14 days by micromethod; format: functional; details: isolate 6509/96, 336 h
[4] = system: Aspergillus fumigatus; assay: Antifungal activity against Aspergillus fumigatus 231 after 48 hrs by microdilution broth assay; format: functional; details: Aspergillus fumigatus, 231, 48 h; method in brief: as §1
[5] = system: Mycobacterium kansasii; assay: Antimycobacterial activity against Mycobacterium kansasii isolate 235/80 after 21 days by micromethod; format: functional; details: isolate 235/80, 504 h
[6] = system: Staphylococcus aureus; assay: Antibacterial activity against Staphylococcus aureus CCM 4516/08 incubated for 48 hrs under dark condition by microdilution broth assay; format: functional; details: CCM 4516/08, 48 h
Method in brief: (§2)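 Broth microdilution per M07-A07, modified, in Mueller-Hinton broth adjusted to pH 7.4 (±0.2). Inoculum is prepared in sterile water to McFarland 0.5 (1.5 × 10⁸ CFU/mL). Plates are incubated in the dark at 35 °C in humid air. MIC is read after 24 and 48 h as at least 95% growth reduction versus control (IC₉₅).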

[7] = system: Mycobacterium avium; assay: Antimycobacterial activity against Mycobacterium avium 330/88 measured after 14 days by micromethod; format: functional; details: 330/88, 336 h
[8] = system: Mycobacterium avium; assay: Antimycobacterial activity against Mycobacterium avium 330/88 measured after 21 days by micromethod; format: functional; details: 330/88, 504 h
[9] = system: Candida albicans; assay: Antifungal activity against Candida albicans ATCC 44859 after 48 hrs by microdilution broth assay; format: functional; details: ATCC 44859, 48 h; method in brief: as §1
[10] = system: Staphylococcus aureus; assay: Antibacterial activity against methicillin-resistant Staphylococcus aureus H 5996/08 incubated for 48 hrs under dark condition by microdilution broth assay; format: functional; details: H 5996/08, 48 h
Method in brief: (§3)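 Microdilution broth method modified per M07-A07, in Mueller-Hinton broth adjusted to pH 7.4 (±0.2). Inoculum made in sterile water to 0.5 McFarland (1.5 × 10⁸ CFU/mL). Plates incubated in the dark at 35 °C in a humid atmosphere, with reads at 24 and 48 h. MIC taken as at least 95% growth reduction (IC₉₅) versus control.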

[11] = Solubility of the compound in Sula's semisynthetic medium up to 1 mM; format: physicochemical
[12] = system: Staphylococcus epidermidis; assay: Antibacterial activity against Staphylococcus epidermidis H 6966/08 incubated for 24 hrs under dark condition by microdilution broth assay; format: functional; details: H 6966/08, 24 h; method in brief: as §2
[13] = system: Lichtheimia corymbifera; assay: Antifungal activity against Absidia corymbifera 272 after 24 to 48 hrs hrs by microdilution broth assay; format: functional; method in brief: as §1
[14] = system: Nakaseomyces glabratus; assay: Antifungal activity against Candida glabrata 20/I after 24 hrs by microdilution broth assay; format: functional; method in brief: as §1
[15] = system: Aspergillus fumigatus; assay: Antifungal activity against Aspergillus fumigatus 231 after 24 hrs by microdilution broth assay; format: functional; details: Aspergillus fumigatus, 231, 24 h; method in brief: as §1
[16] = system: Mycobacterium tuberculosis; assay: Antimycobacterial activity against Mycobacterium tuberculosis H37Rv 331/88 measured after 21 days by micromethod; format: functional; details: H37Rv 331/88, 504 h
[17] = system: Mycobacterium kansasii; assay: Antimycobacterial activity against Mycobacterium kansasii isolate 6509/96 after 7 days by micromethod; format: functional; details: isolate 6509/96, 168 h
[18] = system: Candida albicans; assay: Antifungal activity against Candida albicans ATCC 44859 after 24 hrs by microdilution broth assay; format: functional; details: ATCC 44859, 24 h; method in brief: as §1
[19] = system: Klebsiella pneumoniae; assay: Antibacterial activity against Klebsiella pneumoniae D 11750/08 up to 500 uM incubated for 24 to 48 hrs under dark condition by microdilution broth assay; format: functional; method in brief: as §2
[20] = system: Enterococcus; assay: Antibacterial activity against Enterococcus sp. J 14365/08 incubated for 48 hrs under dark condition by microdilution broth assay; details: J 14365/08, 48 h
[21] = system: Trichosporon asahii; assay: Antifungal activity against Trichosporon asahii 1188 after 24 hrs by microdilution broth assay; format: functional; details: Trichosporon asahii, 1188, 24 h; method in brief: as §1
[22] = system: Staphylococcus aureus; assay: Antibacterial activity against Staphylococcus aureus CCM 4516/08 incubated for 24 hrs under dark condition by microdilution broth assay; format: functional; details: CCM 4516/08, 24 h; method in brief: as §2
[23] = system: Mycobacterium tuberculosis; assay: Antimycobacterial activity against Mycobacterium tuberculosis H37Rv 331/88 measured after 14 days by micromethod; format: functional; details: H37Rv 331/88, 336 h
[24] = system: Mycobacterium kansasii; assay: Antimycobacterial activity against Mycobacterium kansasii isolate 6509/96 after 21 days by micromethod; format: functional; details: isolate 6509/96, 504 h
[25] = system: Staphylococcus aureus; assay: Antibacterial activity against methicillin-resistant Staphylococcus aureus H 5996/08 incubated for 24 hrs under dark condition by microdilution broth assay; format: functional; details: H 5996/08, 24 h; method in brief: as §3
[26] = system: Nakaseomyces glabratus; assay: Antifungal activity against Candida glabrata 20/I after 48 hrs by microdilution broth assay; format: functional; method in brief: as §1
[27] = system: Pseudomonas aeruginosa; assay: Antibacterial activity against Pseudomonas aeruginosa CCM 1961 up to 500 uM incubated for 24 to 48 hrs under dark condition by microdilution broth assay; format: functional; method in brief: as §2
[28] = system: Pichia kudriavzevii; assay: Antifungal activity against Candida krusei E28 after 24 to 48 hrs hrs by microdilution broth assay; format: functional; method in brief: as §1
[29] = system: Mycobacterium kansasii; assay: Antimycobacterial activity against Mycobacterium kansasii isolate 235/80 after 14 days by micromethod; format: functional; details: isolate 235/80, 336 h
[30] = system: Staphylococcus epidermidis; assay: Antibacterial activity against Staphylococcus epidermidis H 6966/08 incubated for 48 hrs under dark condition by microdilution broth assay; format: functional; details: H 6966/08, 48 h; method in brief: as §2
[31] = system: Escherichia coli; assay: Antibacterial activity against Escherichia coli CCM 4517 incubated for 24 hrs under dark condition by microdilution broth assay; format: functional; details: CCM 4517, 24 h; method in brief: as §2
[32] = system: Trichophyton mentagrophytes; assay: Antifungal activity against Trichophyton mentagrophytes 445 after 120 hrs by microdilution broth assay; format: functional; details: Trichophyton mentagrophytes, 445, 120 h
Method in brief: (§4)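 Broth microdilution per CLSI M38-A2 in RPMI 1640 with glutamine, buffered to pH 7.0 with MOPS, with DMSO as diluent. Final inoculum is 0.5–5 × 10⁴ CFU/mL. Plates are incubated in the dark at 35 °C in humid air and read visually and/or at 540 nm after 72 and 120 h. MIC is at least 50% growth reduction versus control.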

[33] = system: Enterococcus; assay: Antibacterial activity against Enterococcus sp. J 14365/08 incubated for 24 hrs under dark condition by microdilution broth assay; details: J 14365/08, 24 h
[34] = system: Mycobacterium kansasii; assay: Antimycobacterial activity against Mycobacterium kansasii isolate 235/80 after 7 days by micromethod; format: functional; details: isolate 235/80, 168 h
[35] = system: Escherichia coli; assay: Antibacterial activity against Escherichia coli CCM 4517 incubated for 48 hrs under dark condition by microdilution broth assay; format: functional; details: CCM 4517, 48 h; method in brief: as §2
[36] = system: Klebsiella pneumoniae; assay: Antibacterial activity against ESBL positive Klebsiella pneumoniae J 14368/08 up to 500 uM incubated for 24 to 48 hrs under dark condition by microdilution broth assay; format: functional; method in brief: as §2
[37] = system: Trichophyton mentagrophytes; assay: Antifungal activity against Trichophyton mentagrophytes 445 after 72 hrs by microdilution broth assay; format: functional; details: Trichophyton mentagrophytes, 445, 72 h; method in brief: as §4
[38] = system: Candida tropicalis; assay: Antifungal activity against Candida tropicalis 156 after 48 hrs by microdilution broth assay; format: functional; details: Candida tropicalis, 156, 48 h; method in brief: as §1

O=C(CN1C(=O)CSC1=S)Oc1ccc([N+](=O)[O-])cc1
500 µM: MIC [3] | MIC95 [6] | MIC95 [10] | MIC95 [12] | MIC50 [15] | MIC [16] | MIC [17] | MIC95 [20] | MIC [23] | MIC [24] | MIC95 [25] | MIC [29] | MIC95 [30] | MIC95 [33] | MIC [34]
Soluble: solubility [11]
125 µM: MIC50 [37]
250 µM: MIC95 [22] | MIC50 [32]
1000 µM: MIC [5] | MIC [7] | MIC [8]
inactive: Activity [13] | Activity [19] | Activity [27] | Activity [28] | Activity [36]
> 500 µM: MIC80 [1] | MIC80 [2] | MIC50 [4] | MIC80 [9] | MIC80 [14] | MIC80 [18] | MIC80 [21] | MIC80 [26] | MIC95 [31] | MIC95 [35] | MIC80 [38]

CC(=O)Oc1ccccc1/C=C1\SC(=S)N(CC(=O)O)C1=O
31.2 µM: MIC95 [12] | MIC95 [30]
32 µM: MIC [16] | MIC [23]
inactive: Activity [13] | Activity [19] | Activity [27] | Activity [28] | Activity [36]
62.5 µM: MIC [3] | MIC [5] | MIC95 [6] | MIC [7] | MIC [8] | MIC95 [10] | MIC [17] | MIC95 [22] | MIC [24] | MIC95 [25] | MIC [29] | MIC95 [33] | MIC [34]
> 500 µM: MIC80 [1] | MIC80 [2] | MIC50 [4] | MIC80 [9] | MIC80 [14] | MIC50 [15] | MIC80 [18] | MIC80 [21] | MIC80 [26] | MIC95 [31] | MIC95 [35] | MIC80 [38]
500 µM: MIC50 [32]
Soluble: solubility [11]
125 µM: MIC95 [20]
250 µM: MIC50 [37]
